# Many of the other results were omitted from the sample, so hits are more common in it than they were.
# Lmaj promast: inhibitors of Leishmania major promastigote growth; inhibition, % at 10 µM; Leishmania major promastigotes, resazurin fluorescence viability; actives 9% (n = 200,000); in the data active = inhibition above about 50%;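 note: promastigotes grown with compound for 44 hours at 28 °C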
# Dynein cargo inh: blocks dynein driven cargo transport along microtubules; 3617.4 mouse cells, GR-EGFP nuclear translocation imaging; test concentration mostly 20 µM; stimulated with dexamethasone, 1 µM; hits give low values; z-score, hits read low; actives 0.47% (n = 220,000);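 active = plate z-score of nuclear minus cytoplasmic receptor signal below a set negative limit, without overly bright fluorescence or cell loss, cut at about -3.5 in these data, passing the limit was not always enough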;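 note: z-score of nuclear minus cytoplasmic ring GR-EGFP intensity difference per well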
#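 Buffer or medium: tet-free medium with charcoal-stripped serum / Also added: dexamethasone agonist, 1.0 µM final, for 30 min / Timing: induction 48 h, compound 1 h, agonist 30 min / Measured by: high-content fluorescence imaging after fixation / Read-out: nuclear-to-cytoplasmic GR-EGFP distribution per well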
# T cruzi repl: blocks replication of Trypanosoma cruzi | T. cruzi beta-gal in NIH3T3, luminescence, 90 h | inhibition, % (no concentration beside the values) | actives 1.4% (n = 300,000) | AID 1885;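 active = mean inhibition across valid replicates above about 55%, limit read from the data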;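 note: signal also drops with host cell toxicity which is not excluded here; 0% = plate median of DMSO wells and 100% = zero luminescence signal; higher percent means less beta-gal luminescence so fewer parasites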
#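 System – NIH/3T3 host cells with β-galactosidase reporter T. cruzi · Doses – single 50 nL compound addition per well in DMSO · Reagent – 5000 T. cruzi trypomastigotes/well · Medium – Low-serum DMEM with 2% FBS · Timing – ≥90 h infection period, 3 h prior cell attachment · Evaluation – parasite load inhibition, % · Technique – GalScreen luminescence, 60 min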
# XBP1 UPR activ: activators of adaptive arm of unfolded protein response (XBP1); CHO-XBP1 luciferase reporter, IRE1-XBP1 UPR activation, luminescence; percent of tunicamycin response, DMSO as zero; activation, % at 20 µM; actives 0.33% (n = 330,000);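 active = versus positive control, 20 µM dose yields 30% or more activation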;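 note: 100% = tunicamycin at 10 µg/mL and 0% = DMSO only wells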
#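 Assay system: IRE1-XBP1 luciferase reporter CHO line. Input: 1000 cells/well. Buffer or medium: F12 with 10% serum. Doses: 20 µM, 1% DMSO. Times: overnight seeding at 37 °C, 6 h compound treatment at 37 °C. Technique: Steady-Glo luciferase glow luminescence, 10 min after reagent addition.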
# CHOP inhibitor: CHOP inhibition in unfolded protein response; actives 3.8% (n = 220,000); CHO-K1 CHOP-promoter luciferase, tunicamycin-induced, 15-18 h; inhibition, % at 10 µM; AID 2732;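 active = compounds that reduced the stress-induced luciferase reporter signal by more than about 70% of percent inhibition, limit read from the data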;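 note: 0% = tunicamycin plus vehicle and 100% = wells without tunicamycin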
# UPR CHOP act: activators of apoptotic arm of unfolded protein response (CHOP); CHO-CHOP luciferase reporter, UPR activation, luminescence; percent of tunicamycin response over DMSO baseline; activation, % at 10 µM; actives 0.34% (n = 330,000); AID 449763;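 active = at 10 µM dose, activation of 40% or more, normalized to positive control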;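 note: 100% = tunicamycin at 10 µg/mL and 0% = DMSO alone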
#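 System: CHO-CHOP luciferase reporter cell line; amount: 500 cells/well; buffer or medium: F12 medium containing 10% fetal bovine serum; incubation: 6 h compound exposure at 37 °C after overnight seeding; measured by: luciferase luminescence after 10 min with Steady-Glo reagent; evaluation: % reporter activation, DMSO baseline versus tunicamycin full activation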
# Active calls of the source: *; x = not tested or not shown.
SMILES,Lmaj promast,Dynein cargo inh,T cruzi repl,XBP1 UPR activ,CHOP inhibitor,UPR CHOP act
COc1ccc(C(=O)N2CCCN(C)CC2)cc1S(=O)(=O)N1CCCc2ccccc21,55*,1.3,13,-2,-37,1
CC(NCC(O)COc1ccc(Br)cc1)c1ccccc1 (configuration not stated),x,x,38,-1,x,1
NC(=O)c1ccc(C(F)(F)F)n(Cc2ccc(F)c(F)c2)c1=O,8,1.7,6,0,32,1
C=CCNS(=O)(=O)NC(=O)C1=C(N2CCCC2)COC1=O,x,x,x,-2,x,-2
COc1ccc(S(=O)(=O)NC(Cc2cnc[nH]2)C(=O)O)cc1 (configuration not stated),51*,0.24,-19,-2,-1,0
CCCCNCC(=O)Nc1sc(C)c(C)c1C(=O)OCC,4,-0.37,35,-1,53,-1
O=C(Cn1nc([N+](=O)[O-])nc1Br)NC(c1ccccc1)c1ccccc1,79*,-0.68,36,-1,-51,1
Nc1ccc(N2CCN(c3cccc(Cl)c3)CC2)cc1,89*,-0.79,20,2,-14,4
O=[N+]([O-])c1cc(CN2CCCCCC2)ccc1O,x,x,10,-5,x,0
Cc1nn(C)cc1S(=O)(=O)Nc1ccc(C(F)(F)F)cc1,x,x,-16,1,x,0
COc1ccc(CCNCc2ccc(OCC(=O)N3CCCCC3)c(OC)c2)cc1OC,-5,-1.2,57*,0,-15,0
C/C(=N/NC(=O)c1ccc(Br)o1)c1cccc(NC(=O)c2ccc(F)cc2)c1,x,x,13,-1,x,0
Cc1ccc(Cn2c(CN3CCOCC3)nc3c2c(=O)n(C)c(=O)n3C)cc1,9,0.92,4,4,3,-2
CCOc1cc(S(=O)(=O)N(CC)CC)c(OCC)cc1-n1cnnn1,2,-0.41,10,-2,-14,-2
CCc1nnc(NC(=O)c2ccc(Cl)c(S(=O)(=O)N3CCc4ccccc4C3)c2)s1,52*,0.062,0,-2,55,-1
COc1ccccc1NC(=O)Nc1ccc(Cl)c(S(=O)(=O)Nc2ccccc2OC)c1,99*,-0.24,22,-1,56,3
O=S(=O)(c1ccc(Cl)cc1)N1CCN(C(=S)NCC2CCCO2)CC1 (configuration not stated),x,x,13,-2,x,0
N/C(=N\OCc1ccc([N+](=O)[O-])cc1)c1ccccn1,-3,-0.71,-2,-10,83*,-9
CCCCCc1cc(=O)oc2c(C(CCN3CCCC(C)C3)c3cc(OC)c(OC)c(OC)c3)c(OC)cc(OC)c12 (configuration not stated),x,0.98,50,10,93*,21
Cc1cccc(NC(=S)N=Nc2c(O)[nH]c3ccccc23)c1,97*,-0.17,64*,0,87*,16
Cc1ccc(/C=N/Nc2nncc(-c3ccccc3)n2)o1,9,2.3,15,-3,-1,3
CSC(=CC(=O)c1ccccc1)SC,85*,3.2,-8,0,11,2
CCCN1C2=C(C(=O)CC(C)(C)C2)C(c2ccc(F)cc2)C2=C1c1ccccc1C2=O (configuration not stated),72*,2.1,44,0,55,2
Oc1c(Br)cc(Br)cc1/C=N/Nc1ccc(Cl)nn1,x,x,55*,x,x,x
Cc1cc([N+](=O)[O-])ccc1NC(=O)CCC(=O)N1CCCCCC1,x,x,-3,-4,x,3
SMILES,Lmaj promast,Dynein cargo inh,T cruzi repl,XBP1 UPR activ,CHOP inhibitor,UPR CHOP act
Cc1ccc(Nc2nc(-c3sc(NC(=O)c4ccco4)nc3C)cs2)cc1,61*,0.7,0,2,30,1
COc1ccc(NC(=O)CCN2CCN(c3ccccc3F)CC2)c(OC)c1,x,x,-2,-3,x,0
C[C@H]1O[C@@H](O[C@H]2CC[C@@]3(C)C(CC[C@]4(C)C3C=C[C@]35OC[C@@]6(CCC(C)(C)C[C@H]63)[C@@H](O)C[C@]54C)[C@]2(C)CO)[C@H](O)[C@@H](O[C@@H]2O[C@H](CO)[C@@H](O)[C@H](O)[C@H]2O)[C@H]1O (some centres not stated),x,x,x,-1,x,1
N/C(=N\OC(=O)Oc1ccccc1)c1ccc([N+](=O)[O-])cc1,-7,-0.065,2,-1,-20,4
CCOC(=O)CN(C(=O)CSc1nnc2c(n1)[nH]c1ccc(OC)cc12)c1ccc(F)cc1,90*,0.25,24,6,59,2
O=C(Nc1ccccc1C(=O)Nc1nnc(C(F)(F)F)s1)c1ccccc1Cl,x,1.6,-34,-1,74*,7
CC(=O)N(Cc1ccco1)Cc1cc2cccc(C)c2n2nnnc12,-1,-0.77,11,-2,-8,-2
O=C(Nc1ccc(Cl)cc1F)C1CCN(S(=O)(=O)c2cccnc2)CC1,73*,-0.16,11,-4,40,2
COc1cc(OC)c(S(=O)(=O)Nc2ccc(C(=O)O)cc2)cc1S(=O)(=O)Nc1ccc(C(=O)O)cc1,x,x,-1,3,x,2
O=C(Cn1cnc2c(nnn2Cc2ccc(F)cc2)c1=O)Nc1ccc2c(c1)OCCO2,x,x,-18,-3,x,1
Cc1ccc(C(C)C)c(OCCCN2CC(C)OC(C)C2)c1 (configuration not stated),97*,0.25,0,-2,49,-1
Cn1cnnc1Sc1cc(N2CCN(S(=O)(=O)c3ccccc3)CC2)ccc1[N+](=O)[O-],4,1.1,10,0,-18,0
O=C(CSc1nc2ccccc2c(=O)n1-c1ccccc1)N1CCCc2ccccc21,13,0.068,16,2,13,2
CC(C)(C)NC(=O)CSc1nnc(NC(=O)c2ccccc2Cl)s1,-4,0.53,5,-1,-31,-1
Cc1cc(C)c(S(=O)(=O)N2CCCC(C(=O)NCc3ccncc3)C2)c(C)c1 (configuration not stated),x,x,-10,-3,x,-2
C=CCN(CC=C)CCOc1ccccc1,54*,-0.64,-22,-1,6,1
O=C1C=C(Nc2ccc(Cl)cc2)CC(c2ccc(Cl)cc2)C1 (configuration not stated),56*,-0.71,21,-1,24,-1
Cc1ccc2nc(N3CCC(C(=O)O)CC3)nc(-c3ccccc3)c2c1,-4,-0.57,-3,2,-1,-2
CC(O/N=C(\N)c1ccccc1)C(=O)Nc1cccc(C(F)(F)F)c1 (configuration not stated),x,x,x,-2,x,2

# Screens from PubChem BioAssay.
